Key:
[1] = Oral bioavailability in Sprague-Dawley rat at 10 mg/Kg; format: ADME, organism-based; conditions: in vivo
Rattus norvegicus [2] = assay: Antineuropathic pain activity in rat spinal nerve ligation model assessed as effect on mechanical allodynia by measuring frequency of paw withdrawal at 100 mg/kg, po measured at 5 hrs relative to gabapentin; format: functional
Outline: (§1)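 Spinal nerve ligation rats tested 2 weeks after nerve surgery, 100 mg/kg oral, n = 4 per group. Behaviour re-tested at 1, 3 and 5 h after dosing. Mechanical allodynia: von Frey filament applied five times, every 3–4 s, to the hind paw on a wire mesh floor. Cold allodynia: acetone applied to the plantar hind paw on a metal mesh floor.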

[3] = target: Voltage-dependent T-type calcium channel subunit alpha-1G (Homo sapiens, UniProt O43497); assay: Inhibition of Cav3.1 alpha1G (unknown origin) expressed in HEK293 cells assessed as decrease in KCl-induced depolarization mediated intracellular Ca2+ level at 10 uM by fluo3/AM based high throughput screening assay relative to control; format: cell-based
Outline: (§2)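 HEK293 cells stably expressing Cav3.1 or Cav3.2 plated at 4 × 10⁴ cells/well and used the next day. Loaded 60 min at room temperature with […] fluo3/AM plus 0.001% Pluronic F-127 in HEPES-buffered saline (1.8 mM CaCl₂, pH 7.4). Ca²⁺ fluorescence read on FDSS6000 as % inhibition, compound at […].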

[4] = AUC (0 to infinity) in Sprague-Dawley rat at 10 mg/kg, iv; format: ADME, organism-based; design: dose 10 mg/kg, route intravenous, time infinity; conditions: in vivo
[5] = Plasma concentration in Sprague-Dawley rat at 10 mg/kg, po at 2 hrs post dose; format: ADME, organism-based
[6] = Plasma concentration in Sprague-Dawley rat at 10 mg/kg, iv at 2 hrs post dose; format: ADME, organism-based
CYP1A2 = target: T1, CYP1A2 (Homo sapiens, UniProt P05177); assay: Inhibition of human CYP1A2 assessed as remaining activity at 10 uM using vivid CYP450 substrate measured after 15 mins by fluorescence assay relative to alpha-naphthoflavon; format: ADME; conditions: probe vivid CYP450 substrate, read-out: Activity
T1 sequence (P05177 whole entry): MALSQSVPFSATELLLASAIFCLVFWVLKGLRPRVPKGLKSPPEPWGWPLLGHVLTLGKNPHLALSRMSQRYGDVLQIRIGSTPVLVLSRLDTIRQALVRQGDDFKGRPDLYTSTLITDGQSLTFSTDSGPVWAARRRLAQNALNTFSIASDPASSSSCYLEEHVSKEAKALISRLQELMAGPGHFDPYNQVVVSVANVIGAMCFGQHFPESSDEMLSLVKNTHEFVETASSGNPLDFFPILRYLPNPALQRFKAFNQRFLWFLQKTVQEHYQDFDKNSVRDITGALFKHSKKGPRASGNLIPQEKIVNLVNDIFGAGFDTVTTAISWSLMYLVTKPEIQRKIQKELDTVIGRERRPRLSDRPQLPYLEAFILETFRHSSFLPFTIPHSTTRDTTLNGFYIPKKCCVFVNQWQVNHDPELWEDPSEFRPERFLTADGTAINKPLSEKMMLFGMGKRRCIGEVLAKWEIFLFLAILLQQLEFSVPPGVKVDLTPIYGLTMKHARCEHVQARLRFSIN
Outline: (§3)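 Vivid fluorescence CYP assay: test compound at […] in water, mixed with BACULOSOMES master pre-mix and regeneration system, preincubated 15 min at 37 °C. Reaction started with Vivid substrate and NADPH. Remaining activity read by fluorescence as % of control, triplicate, mean ± SD. Isoform-specific reference inhibitors: α-naphthoflavone (1A2), sulfaphenazole (2C9), quinidine (2D6), ketoconazole (3A4).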

Rattus norvegicus [7] = assay: Antineuropathic pain activity in rat spinal nerve ligation model assessed as effect on mechanical allodynia by measuring frequency of paw withdrawal at 100 mg/kg, po measured at 3 hrs relative to control; format: functional; outline: as §1
Rattus norvegicus [8] = assay: Antineuropathic pain activity in rat spinal nerve ligation model assessed as effect on mechanical allodynia by measuring frequency of paw withdrawal at 100 mg/kg, po measured at 5 hrs relative to control; format: functional; outline: as §1
[9] = Terminal half life in Sprague-Dawley rat at 10 mg/kg, po; format: ADME, organism-based; conditions: in vivo, read-out: beta t1/2
[10] = Drug uptake in Sprague-Dawley rat brain at 10 mg/kg, po at 2 hrs post dose; format: ADME, organism-based; conditions: read-out: Drug uptake
[11] = Inhibition of N-type Ca2+ channel (unknown origin) by whole-cell patch clamp method; conditions: Homo sapiens
[12] = Drug excretion in Sprague-Dawley rat at 10 mg/kg, iv; format: ADME, organism-based; conditions: in vivo, read-out: Drug excretion
[13] = Ratio of drug level in brain to plasma in Sprague-Dawley rat at 10 mg/kg, iv at 2 hrs post dose; format: ADME, organism-based; conditions: read-out: BPR
Rattus norvegicus [14] = assay: Antineuropathic pain activity in rat spinal nerve ligation model assessed as effect on cold allodynia by measuring frequency of paw withdrawal at 100 mg/kg, po measured at 5 hrs relative to gabapentin; format: functional; outline: as §1
[15] = target: Voltage-dependent T-type calcium channel subunit alpha-1H (Homo sapiens, UniProt O95180); assay: Inhibition of Cav3.2 alpha1H (unknown origin) expressed in HEK293 cells assessed as decrease in KCl-induced depolarization mediated intracellular Ca2+ level at 10 uM by fluo3/AM based high throughput screening assay relative to control; format: cell-based; outline: as §2
CYP2C9 = CYP2C9 (Homo sapiens, UniProt P11712); assay: Inhibition of human CYP2C9 assessed as remaining activity at 10 uM using vivid CYP450 substrate measured after 15 mins by fluorescence assay relative to sulfaphenazol; format: ADME; conditions: probe vivid CYP450 substrate, read-out: Activity; outline: as §3
[16] = Metabolic stability in human liver microsomes assessed as compound remaining at 1 uM in presence of NADPH as cofactor by LC-MS/MS method; format: ADME; conditions: read-out: Stability
Outline: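 Pooled mixed-gender human liver microsomes incubated with compound at 37 °C with NADPH as cofactor. Result given as % parent compound remaining.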

[17] = AUClast in Sprague-Dawley rat at 10 mg/kg, iv; format: ADME, organism-based; design: dose 10 mg/kg, time 0 - last, route intravenous; conditions: in vivo
Rattus norvegicus [18] = assay: Antineuropathic pain activity in rat spinal nerve ligation model assessed as effect on mechanical allodynia by measuring frequency of paw withdrawal at 100 mg/kg, po measured at 1 hr relative to gabapentin; format: functional; outline: as §1
[19] = Cmax in Sprague-Dawley rat at 10 mg/kg, po; format: ADME, organism-based; design: dose 10 mg/kg, route oral; conditions: in vivo
CYP2D6 = CYP2D6 (Homo sapiens, UniProt P10635); assay: Inhibition of human CYP2D6 assessed as remaining activity at 10 uM using vivid CYP450 substrate measured after 15 mins by fluorescence assay relative to quinidine; format: ADME; conditions: probe vivid CYP450 substrate, read-out: Activity; outline: as §3
Rattus norvegicus [20] = assay: Antineuropathic pain activity in rat spinal nerve ligation model assessed as effect on cold allodynia by measuring frequency of paw withdrawal at 100 mg/kg, po measured at 3 hrs relative to control; format: functional; outline: as §1
[21] = Total clearance in Sprague-Dawley rat at 10 mg/kg, iv; format: ADME, organism-based; conditions: in vivo
Rattus norvegicus [22] = assay: Antineuropathic pain activity in rat spinal nerve ligation model assessed as effect on cold allodynia by measuring frequency of paw withdrawal at 100 mg/kg, po measured at 1 hr relative to control; format: functional; outline: as §1
[23] = AUC (0 to infinity) in Sprague-Dawley rat at 10 mg/kg, po; format: ADME, organism-based; design: dose 10 mg/kg, time infinity, route oral; conditions: in vivo
[24] = Tmax in Sprague-Dawley rat at 10 mg/kg, po; format: ADME, organism-based; conditions: in vivo

CYP2C9, sequence (P11712 whole entry): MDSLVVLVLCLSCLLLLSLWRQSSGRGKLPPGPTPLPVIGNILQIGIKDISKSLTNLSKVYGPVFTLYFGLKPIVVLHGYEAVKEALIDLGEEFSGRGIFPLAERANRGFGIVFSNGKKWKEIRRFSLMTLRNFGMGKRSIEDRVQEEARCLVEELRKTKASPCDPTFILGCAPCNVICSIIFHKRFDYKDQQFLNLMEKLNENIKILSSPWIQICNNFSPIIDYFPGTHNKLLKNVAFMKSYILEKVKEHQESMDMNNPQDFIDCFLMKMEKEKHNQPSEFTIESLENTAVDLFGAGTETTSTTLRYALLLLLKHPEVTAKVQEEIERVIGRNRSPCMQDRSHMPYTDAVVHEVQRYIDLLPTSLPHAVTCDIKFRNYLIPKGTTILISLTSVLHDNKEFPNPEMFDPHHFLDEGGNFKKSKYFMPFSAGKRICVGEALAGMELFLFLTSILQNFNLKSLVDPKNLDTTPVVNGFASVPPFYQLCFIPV
Voltage-dependent T-type calcium channel subunit alpha-1G, sequence (O43497 whole entry): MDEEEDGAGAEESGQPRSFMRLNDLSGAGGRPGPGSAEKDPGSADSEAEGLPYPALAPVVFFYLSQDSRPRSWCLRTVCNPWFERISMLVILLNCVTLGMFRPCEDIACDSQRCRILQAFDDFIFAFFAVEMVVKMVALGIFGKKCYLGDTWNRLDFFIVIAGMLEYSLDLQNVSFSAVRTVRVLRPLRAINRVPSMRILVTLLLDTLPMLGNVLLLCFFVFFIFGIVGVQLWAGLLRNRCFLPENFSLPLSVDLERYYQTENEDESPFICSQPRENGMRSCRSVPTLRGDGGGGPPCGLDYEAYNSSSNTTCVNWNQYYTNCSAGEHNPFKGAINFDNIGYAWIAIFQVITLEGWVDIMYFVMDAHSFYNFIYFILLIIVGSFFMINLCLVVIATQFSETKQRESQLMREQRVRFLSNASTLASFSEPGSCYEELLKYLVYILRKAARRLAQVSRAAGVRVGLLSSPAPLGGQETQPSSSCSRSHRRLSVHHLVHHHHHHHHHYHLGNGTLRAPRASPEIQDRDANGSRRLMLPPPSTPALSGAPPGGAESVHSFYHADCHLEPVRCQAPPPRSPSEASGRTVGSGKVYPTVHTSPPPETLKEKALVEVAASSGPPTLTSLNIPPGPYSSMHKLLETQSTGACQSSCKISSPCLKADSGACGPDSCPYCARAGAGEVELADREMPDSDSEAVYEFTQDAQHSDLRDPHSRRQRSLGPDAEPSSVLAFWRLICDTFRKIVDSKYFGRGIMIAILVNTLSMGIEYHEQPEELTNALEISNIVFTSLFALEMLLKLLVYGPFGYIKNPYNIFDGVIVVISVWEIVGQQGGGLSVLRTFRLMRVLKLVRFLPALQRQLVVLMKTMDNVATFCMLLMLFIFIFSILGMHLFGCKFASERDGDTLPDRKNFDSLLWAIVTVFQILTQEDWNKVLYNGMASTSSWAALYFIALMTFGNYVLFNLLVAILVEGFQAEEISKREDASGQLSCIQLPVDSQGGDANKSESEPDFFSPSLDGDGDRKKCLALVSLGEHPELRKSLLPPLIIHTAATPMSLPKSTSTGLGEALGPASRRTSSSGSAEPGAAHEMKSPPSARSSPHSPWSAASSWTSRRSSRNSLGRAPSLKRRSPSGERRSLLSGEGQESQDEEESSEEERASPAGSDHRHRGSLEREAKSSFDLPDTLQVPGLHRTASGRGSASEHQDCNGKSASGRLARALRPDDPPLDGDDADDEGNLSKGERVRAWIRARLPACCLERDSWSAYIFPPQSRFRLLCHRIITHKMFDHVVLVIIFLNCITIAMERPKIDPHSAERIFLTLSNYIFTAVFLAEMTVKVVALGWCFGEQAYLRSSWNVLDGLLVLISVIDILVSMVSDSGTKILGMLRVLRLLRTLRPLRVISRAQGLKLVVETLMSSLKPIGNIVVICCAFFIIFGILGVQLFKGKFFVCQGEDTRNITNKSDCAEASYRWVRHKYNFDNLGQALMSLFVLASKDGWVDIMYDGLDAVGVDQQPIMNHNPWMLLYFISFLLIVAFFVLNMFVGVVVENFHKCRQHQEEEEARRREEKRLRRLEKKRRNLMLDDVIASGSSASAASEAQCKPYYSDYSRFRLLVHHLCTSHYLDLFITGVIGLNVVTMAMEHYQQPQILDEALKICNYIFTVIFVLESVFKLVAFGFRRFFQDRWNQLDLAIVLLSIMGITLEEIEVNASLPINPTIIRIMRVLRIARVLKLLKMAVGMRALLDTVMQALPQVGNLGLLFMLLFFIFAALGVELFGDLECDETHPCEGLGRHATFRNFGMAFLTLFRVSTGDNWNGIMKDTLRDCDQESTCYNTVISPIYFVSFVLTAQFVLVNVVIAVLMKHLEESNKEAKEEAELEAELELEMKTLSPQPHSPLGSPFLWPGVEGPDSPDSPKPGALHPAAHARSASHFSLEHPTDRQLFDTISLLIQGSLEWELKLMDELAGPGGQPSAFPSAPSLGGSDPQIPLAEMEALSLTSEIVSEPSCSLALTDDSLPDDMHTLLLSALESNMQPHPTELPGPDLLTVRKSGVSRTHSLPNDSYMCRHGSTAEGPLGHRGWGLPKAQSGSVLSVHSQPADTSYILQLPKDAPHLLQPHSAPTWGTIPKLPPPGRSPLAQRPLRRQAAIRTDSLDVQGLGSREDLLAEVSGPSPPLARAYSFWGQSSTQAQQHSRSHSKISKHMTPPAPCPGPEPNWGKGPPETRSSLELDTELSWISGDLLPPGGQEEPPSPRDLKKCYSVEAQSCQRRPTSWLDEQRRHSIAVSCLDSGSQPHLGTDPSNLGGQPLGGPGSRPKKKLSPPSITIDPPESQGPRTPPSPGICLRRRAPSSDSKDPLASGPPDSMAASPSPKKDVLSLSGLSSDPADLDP
CYP2D6, sequence (P10635 whole entry): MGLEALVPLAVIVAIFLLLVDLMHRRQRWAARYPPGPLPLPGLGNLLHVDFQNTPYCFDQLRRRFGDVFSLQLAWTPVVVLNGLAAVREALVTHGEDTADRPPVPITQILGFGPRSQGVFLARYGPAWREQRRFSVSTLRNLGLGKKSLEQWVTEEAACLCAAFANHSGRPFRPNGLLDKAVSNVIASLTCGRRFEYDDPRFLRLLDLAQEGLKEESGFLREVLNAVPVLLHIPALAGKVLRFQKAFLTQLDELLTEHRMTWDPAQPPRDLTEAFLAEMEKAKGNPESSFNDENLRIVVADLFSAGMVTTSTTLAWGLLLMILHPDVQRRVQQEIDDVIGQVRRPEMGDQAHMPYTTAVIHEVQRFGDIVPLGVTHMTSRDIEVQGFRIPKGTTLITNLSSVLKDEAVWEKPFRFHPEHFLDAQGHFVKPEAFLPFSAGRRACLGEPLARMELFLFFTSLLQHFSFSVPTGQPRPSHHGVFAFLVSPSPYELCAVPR

CC(C)Cc1cc(CNS(=O)(=O)c2cccc(F)c2)nn1-c1ccccc1
bioavailability [1]: 8.3% | MPE (Rattus norvegicus [2]): 43.02% | inhibition [3]: 64.1% | AUC(0-inf) [4]: 2020 ng·h/mL | concentration at 2 h [5]: 50 ng/mL | concentration at 2 h [6]: 270 ng/mL | activity at 0.25 h, 10 µM (CYP1A2): 45.6% | MPE (Rattus norvegicus [7]): 29.68% | MPE (Rattus norvegicus [8]): 19.48% | half-life [9]: 1.11 h | concentration at 2 h [10]: 8.6 ng/mL | IC50 [11]: 14.5 µM | dose excreted [12]: 0% | Kp at 2 h [13]: 1.4 | MPE (Rattus norvegicus [14]): 185.11% | inhibition [15]: 62.7% | activity at 0.25 h, 10 µM (CYP2C9): 30.4% | remaining at 1 µM [16]: 1.72% | AUC(0-t) [17]: 2010 ng·h/mL | MPE (Rattus norvegicus [18]): 14.78% | Cmax [19]: 70 ng/mL | activity at 0.25 h, 10 µM (CYP2D6): 204% | MPE (Rattus norvegicus [20]): 73.87% | clearance [21]: 83.8 mL/min/kg | MPE (Rattus norvegicus [22]): 88.93% | AUC(0-inf) [23]: 168 ng·h/mL | Tmax [24]: 1.1 h

Reference: ChEMBL document CHEMBL3872218, “Synthesis and T-type calcium channel-blocking effects of aryl(1,5-disubstituted-pyrazol-3-yl)methyl sulfonamides for neuropathic pain treatment” (Eur J Med Chem, 2016)
